Experimental data taken from ChEMBL document CHEMBL3588765, “Synthesis and molecular docking of 1,2,3-triazole-based sulfonamides as aromatase inhibitors” (Bioorg Med Chem, 2015).
Values after ≈ are worked out from the molar mass of the structure shown.

What was measured:
[1] = test system: Vero; experiment: Cytotoxicity against african green monkey Vero cells after 4 days by green fluorescent protein detection method; format: cell-based; details: Chlorocebus sabaeus, 96 h
[2] = biological target: T1, Aromatase (Homo sapiens, UniProt P11511); experiment: Inhibition of CYP19 (unknown origin) using O-benzyl fluorescein benzyl ester substrate preincubated for 10 mins by fluorimetric analysis relative to control
T1 sequence (P11511 whole entry): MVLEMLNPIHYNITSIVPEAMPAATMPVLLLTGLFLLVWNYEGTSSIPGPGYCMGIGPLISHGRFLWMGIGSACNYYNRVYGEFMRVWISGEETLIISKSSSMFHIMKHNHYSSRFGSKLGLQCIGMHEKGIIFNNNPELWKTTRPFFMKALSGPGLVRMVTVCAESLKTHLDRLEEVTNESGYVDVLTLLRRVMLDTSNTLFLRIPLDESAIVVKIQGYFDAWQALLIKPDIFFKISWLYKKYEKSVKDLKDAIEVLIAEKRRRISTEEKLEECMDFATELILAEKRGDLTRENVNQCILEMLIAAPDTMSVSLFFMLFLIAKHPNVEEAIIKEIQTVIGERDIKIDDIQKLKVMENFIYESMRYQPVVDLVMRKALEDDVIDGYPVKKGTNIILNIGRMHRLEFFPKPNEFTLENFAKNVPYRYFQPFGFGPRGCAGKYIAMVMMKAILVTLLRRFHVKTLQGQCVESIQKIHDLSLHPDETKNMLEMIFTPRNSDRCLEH
In short: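 CYP19 was assayed with dibenzylfluorescein (DBF) as substrate. DBF is dealkylated by the enzyme and hydrolysed to fluorescein. Cofactor mix was 50 mM phosphate buffer pH 7.4 with an NADPH-generating system (NADP⁺, glucose-6-phosphate, MgCl₂, glucose-6-phosphate dehydrogenase). This mix was preincubated 10 min at 37 °C. Enzyme/substrate mixture (16 pmol/mL CYP19 stock, 0.2 mM DBF stock) and test sample were then added.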

[3] = Selectivity index, ratio of IC50 for african green monkey Vero cells to IC50 for CYP19 (unknown origin)
In short: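 Selectivity index was calculated as the IC₅₀ in GFP-Vero cells (4-day fluorescence assay) divided by the IC₅₀ in the DBF-based CYP19 fluorescence assay.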

[4] = Solubility of the compound in phosphate buffer at pH 7.4 medium; format: physicochemical

Structure (SMILES) | IC50 [2] | solubility [4] | IC50 [1] | Ratio IC50 [3]
O=S(=O)(NCCc1ccccc1)c1ccc(-n2cc(-c3ccccc3)nn2)cc1 | > 12.5 µM |  | > 50 µg/mL | 
O=c1ccc2ccc(OCc3cn(-c4ccc(S(=O)(=O)NCCc5ccccc5)cc4)nn3)cc2o1 | > 12.5 µM |  | > 50 µg/mL | 
O=c1ccc2ccc(OCc3cn(-c4cccc(S(=O)(=O)N5CCc6ccccc6C5)c4)nn3)cc2o1 |  | Insoluble | 91.5 µg/mL (≈ 178 µM) | 
COC(=O)c1ccccc1OCc1cn(-c2ccc(S(=O)(=O)N3CCc4cc(OC)c(OC)cc4C3)cc2)nn1 | > 12.5 µM |  |  | 
COc1cc2c(cc1OC)CN(S(=O)(=O)c1ccc(-n3cc(COc4ccccc4C(C)=O)nn3)cc1)CC2 | > 12.5 µM |  |  | 
COc1cc2c(cc1OC)CN(S(=O)(=O)c1ccc(-n3cc(COc4cc(C=O)ccc4OC)nn3)cc1)CC2 | > 12.5 µM |  | > 50 µg/mL | 
O=c1cc(OCc2cn(-c3ccc(S(=O)(=O)N4CCc5ccccc5C4)cc3)nn2)c2ccccc2o1 | > 12.5 µM |  |  | 
O=c1cc(OCc2cn(-c3cccc(S(=O)(=O)N4CCc5ccccc5C4)c3)nn2)c2ccccc2o1 | > 12.5 µM |  | > 50 µg/mL | 
CC(=O)c1ccccc1OCc1cn(-c2ccc(S(=O)(=O)N3CCc4ccccc4C3)cc2)nn1 | > 12.5 µM |  | > 50 µg/mL | 
Cc1c2ccncc2c(C)c2c1[nH]c1ccccc12 [ELLIPTECINE] |  |  | 1.94 µg/mL (≈ 7.88 µM) | 

Now from value to compound, other results behind:

IC50 [2] | solubility [4] | Structure (SMILES) | IC50 [1] | Ratio IC50 [3]
> 12.5 µM |  | COc1cc2c(cc1OC)CN(S(=O)(=O)c1ccc(-n3cc(COc4ccc([N+](=O)[O-])cc4)nn3)cc1)CC2 | > 50 µg/mL | 
> 12.5 µM |  | COc1cc2c(cc1OC)CN(S(=O)(=O)c1ccc(-n3cc(COc4ccccc4C)nn3)cc1)CC2 | > 50 µg/mL | 
3.4 µM |  | O=S(=O)(NCCc1ccccc1)c1ccc(-n2cc(COc3cccc4ccccc34)nn2)cc1 | > 50 µg/mL | >30.35
3.4 µM |  | Cc1ccccc1OCc1cn(-c2ccc(S(=O)(=O)NCCc3ccccc3)cc2)nn1 | > 50 µg/mL | >32.79
2.7 µM |  | COc1ccc(CCNS(=O)(=O)c2ccc(-n3cc(COc4ccc([N+](=O)[O-])cc4)nn3)cc2)cc1OC | > 50 µg/mL | >34.32
8 µM |  | Cc1ccc(OCc2cn(-c3ccc(S(=O)(=O)NCCc4ccccc4)cc3)nn2)cc1 | > 50 µg/mL | >13.93
0.2 µM |  | COc1cc2c(cc1OC)CN(S(=O)(=O)c1cccc(-n3cc(COc4ccc5ccc(=O)oc5c4)nn3)c1)CC2 | > 50 µg/mL | >435.09
4.6 µM |  | COc1ccc(CCNS(=O)(=O)c2ccc(-n3cc(-c4ccccc4)nn3)cc2)cc1OC | > 50 µg/mL | >23.4
1.8 µM |  | COc1cc2c(cc1OC)CN(S(=O)(=O)c1cccc(-n3cc(COc4cc(=O)oc5ccccc45)nn3)c1)CC2 | 86.3 µg/mL (≈ 150 µM) | 48
1.3 µM |  | O=S(=O)(NCCc1ccccc1)c1ccc(-n2cc(COc3ccc4ccccc4c3)nn2)cc1 | > 50 µg/mL | >79.37
2.9 µM |  | O=[N+]([O-])c1ccc(OCc2cn(-c3ccc(S(=O)(=O)NCCc4ccccc4)cc3)nn2)cc1 | > 50 µg/mL | >35.96
9.4 µM |  | O=S(=O)(NCCc1ccccc1)c1ccc(-n2cc(COc3ccccc3)nn2)cc1 | > 50 µg/mL | >12.24
1.8 µM |  | O=c1cc(OCc2cn(-c3ccc(S(=O)(=O)NCCc4ccccc4)cc3)nn2)c2ccccc2o1 | > 50 µg/mL | >55.27
7.9 µM |  | O=Cc1ccc(OCc2cn(-c3ccc(S(=O)(=O)NCCc4ccccc4)cc3)nn2)cc1 | > 50 µg/mL | >13.68
